For data set [1], the system named is HeLa. As to the kind of experiment: Cytostatic activity against human HeLa cells assessed as growth inhibition after 3 days by particle counting analysis. The settings on record: 72 h. The data set is classed as functional, cell-based. Summed up:
(§1)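 Tumor cells seeded and exposed to a range of compound concentrations. Cell number counted with a particle counter after 2 days (L1210, L1210/TK) or 3 days (CEM, CEM/TK, HeLa, HeLa TK, Caco-2, Colo-320).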

The test system of a further data set is Human alphaherpesvirus 2. As to the kind of experiment: Antiviral activity against Herpes simplex virus 2 G infected in HEL cells assessed as inhibition of virus-induced cytopathicity. Particulars: Human alphaherpesvirus 2, strain G. The data set is classed as functional, organism-based.
In data set [2] the test system is L1210. As to the kind of experiment: Cytostatic activity against mouse L1210 cells assessed as growth inhibition after 2 days by particle counting analysis. The data set is classed as functional, cell-based. The settings on record: L1210, 48 h. Summed up:
as §1

For data set [3], the system named is Human alphaherpesvirus 1. As to the kind of experiment: Antiviral activity against Herpes simplex virus 1 KOS infected in HEL cells assessed as inhibition of virus-induced cytopathicity. The data set is classed as functional, organism-based. Particulars: Human alphaherpesvirus 1, KOS.
Data set [4] in a line: Cytotoxicity against HEL cells. Type of data set: cell-based. Particulars: human.
Data set [5] deals with Human alphaherpesvirus 1. The experiment in a line: Antiviral activity against acyclovir-resistant thymidine kinase-deficient Herpes simplex virus 1 KOS infected in HEL cells assessed as inhibition of virus-induced cytopathicity. The data set is classed as functional, organism-based. Particulars: Human alphaherpesvirus 1, KOS. (Cytopathic effects are the visible damage that an infection or toxin causes in cultured cells.)

The test system of another data set is Felid alphaherpesvirus 1. As to the kind of experiment: Antiviral activity against Feline herpesvirus infected in cat CRFK cells assessed as inhibition of virus-induced cytopathicity. The settings on record: Felid alphaherpesvirus 1, CRFK. Type of data set: functional, organism-based.
Data set [6] deals with CCRF-CEM. As to the kind of experiment: Cytostatic activity against human CEM cells assessed as growth inhibition after 3 days by particle counting analysis. The data set is classed as functional, cell-based. The settings on record: 72 h. Summed up: as §1
For data set [7], the system named is HeLa. The experiment in a line: Cytostatic activity against thymidine kinase-deficient human HeLa cells assessed as growth inhibition after 3 days by particle counting analysis. Type of data set: functional, cell-based. Particulars: 72 h. Summed up:
as §1

A further data set concerns Caco-2. The experiment in a line: Cytostatic activity against human Caco2 cells assessed as growth inhibition after 3 days by particle counting analysis. Type of data set: functional, cell-based. The settings on record: Caco-2, 72 h. The procedure, abridged:
as §1

The next data set concerns COLO 320. The experiment in a line: Cytostatic activity against human COLO320 cells assessed as growth inhibition after 3 days by particle counting analysis. Type of data set: functional, cell-based. The settings on record: COLO 320, 72 h. The procedure, abridged:
as §1

For the next data set, the system named is Huh-7. As to the kind of experiment: Cytotoxicity against human HuH7 cells. Type of data set: cell-based.
The test system of a further data set is Hepatitis C virus. As to the kind of experiment: Antiviral activity against Hepatitis C virus genotype 1b infected in human HuH7 cells assessed as inhibition of viral replication. Type of data set: functional, organism-based, Hepacivirus hominis.
Data set [8] concerns L1210. The experiment in a line: Cytostatic activity against thymidine kinase-deficient mouse L1210 cells assessed as growth inhibition after 2 days by particle counting analysis. Type of data set: functional, cell-based. Particulars: L1210, 48 h. Summed up: as §1
Data set [9] has as its system Human immunodeficiency virus 1. The experiment in a line: Antiviral activity against HIV1 3B infected in human CEM cells assessed as virus-induced giant cell formation after 4 days by microscopic analysis. Type of data set: functional, organism-based. Particulars: Human immunodeficiency virus 1, 3B, CCRF-CEM, 96 h. The procedure, abridged: (§2)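 CEM cells (∼3 × 10^5 cells/cm3) infected with 100 CCID50/mL of HIV-1(IIIB) or HIV-2(ROD), seeded into wells with compound dilutions. Giant cell formation examined microscopically after 4 days at 37 °C.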

For data set [10], the system named is CCRF-CEM. As to the kind of experiment: Cytostatic activity against thymidine kinase-deficient human CEM cells assessed as growth inhibition after 3 days by particle counting analysis. The data set is classed as functional, cell-based. The settings on record: 72 h. Summed up: as §1
Data set [11] concerns Human immunodeficiency virus 2. As to the kind of experiment: Antiviral activity against HIV2 ROD infected in human CEM cells assessed as virus-induced giant cell formation after 4 days by microscopic analysis. The data set is classed as functional, organism-based. Particulars: Human immunodeficiency virus 2, ISOLATE ROD, CCRF-CEM, 96 h. The procedure, abridged: as §2
In data set [12] the test system is CCRF-CEM. The experiment in a line: Cytotoxicity against human CEM cells. Type of data set: cell-based.

Bounds are passed on as bounds.

Consider 13 compounds from ChEMBL document CHEMBL3085645, “Design, synthesis and biological evaluation of phosphorodiamidate prodrugs of antiviral and anticancer nucleosides” (Eur J Med Chem, 2013).

In general, IC50 refers to the midpoint of a concentration-inhibition curve.

With `C[C@H](NP(=O)(N[C@@H](C)C(=O)OCc1ccccc1)OC[C@H]1O[C@@H](n2cnc(C(N)=O)c2N)[C@H](O)[C@@H]1O)C(=O)OCc1ccccc1`, the IC50 in the data set with HeLa [1], in the data set with L1210 [2], in the data set with CCRF-CEM [6] and in the data set on HeLa [7] was above 250 µM each time. Also, the EC50 with Human alphaherpesvirus 2, with Human alphaherpesvirus 1 [3], with Human alphaherpesvirus 1 [5] and in the data set with Felid alphaherpesvirus 1 was above 100 µM each time. This compound also came in with an MCC in data set [4] above 100 µM.

Take `CC(=O)Nc1ccn([C@H]2CS[C@@H](COP(=O)(N[C@@H](C)C(=O)OCc3ccccc3)N[C@@H](C)C(=O)OCc3ccccc3)O2)c(=O)n1`: the concentration for half-maximal inhibition (IC50) in the data set on HeLa [1] was 155 µM; in the data set with Caco-2 it was at least 250 µM; with COLO 320, above 250 µM; with CCRF-CEM [6] it was 120 µM.

For `C[C@H](NP(=O)(N[C@@H](C)C(=O)OCC(C)(C)C)OC[C@H]1O[C@@H](n2cnc(C(N)=O)n2)[C@H](O)[C@@H]1O)C(=O)OCC(C)(C)C`, the CC50 with Huh-7 (human, huh-7, read-out: ED50 (the source's name)) was above 100 µM. The EC50 in the data set with Hepatitis C virus (Huh-7, read-out: ED50 (the source's name)) was above 100 µM.

As for `Cc1cn([C@H]2C=C[C@@H](COP(=O)(N[C@@H](C)C(=O)OC3CCCCC3)N[C@@H](C)C(=O)OC3CCCCC3)O2)c(=O)[nH]c1=O`, the IC50 with L1210 [8] worked out at 25 µM; in the data set on HeLa [1], 96 µM; in the data set with CCRF-CEM [10] it was 54 µM; with L1210 [2], 29 µM; in the data set with Caco-2 it was 135 µM; with CCRF-CEM [6], 73 µM. In the data set with HeLa [7], the IC50 worked out at 36 µM. Moreover, the figures for the EC50 in [9] and in data set [11] were 0.15 µM and 0.38 µM, respectively.

As to `C[C@H](NP(=O)(N[C@@H](C)C(=O)OCc1ccccc1)OC[C@H]1O[C@@H](n2cnc(C(N)=O)n2)[C@H](O)[C@@H]1O)C(=O)OCc1ccccc1`, in the data set with Huh-7 (Homo sapiens, Huh-7, read-out: EC50 (the source's name)), the CC50 was above 100 µM. Besides, the EC50 in the data set on Hepatitis C virus (Huh-7, read-out: EC50) is above 100 µM.

On to `CCOc1nc(N)nc2c1ncn2[C@@H]1O[C@H](COP(=O)(N[C@H](C)C(=O)OCC(C)(C)C)N[C@H](C)C(=O)OCC(C)(C)C)[C@@H](O)[C@@]1(C)F`, for which, in the data set on Huh-7 (human, huh-7, read-out: CC50), the CC50 was above 100 µM. In addition, the EC50 in the data set on Hepatitis C virus (Huh-7, read-out: EC50) is 0.23 µM.

In the case of `NC(=O)c1ncn([C@@H]2O[C@H](CO)[C@@H](O)[C@H]2O)c1N` [ACADESINE], the IC50 was 165 µM in the data set on HeLa [1], at least 250 µM in the data set with L1210 [2], 210 µM in the data set with CCRF-CEM [6] and at least 250 µM in the data set on HeLa [7]. The EC50 in the data set with Human alphaherpesvirus 2, with Human alphaherpesvirus 1 [3], in the data set with Human alphaherpesvirus 1 [5] and in the data set with Felid alphaherpesvirus 1 was above 100 µM throughout. Also, the MCC in [4] was above 100 µM.

In the data set with CCRF-CEM [12], `Nc1nc(NC2CC2)c2ncn([C@H]3C=C[C@@H](CO)C3)c2n1` [ABACAVIR] came in with a CC50 above 250 µM. Further, the IC50 in the data set with HeLa [1] is 170 µM; with L1210 [2] it was above 250 µM; in the data set on CCRF-CEM [6], above 250 µM. The figures for the EC50 in data set [9] and in data set [11] were 23 µM and 18 µM, respectively.

`CC(=O)Nc1ccn([C@H]2CS[C@@H](CO)O2)c(=O)n1`: the half-maximal inhibitory concentration (IC50) in the data set with L1210 [8] is above 250 µM; with HeLa [1] it was 242 µM; in the data set on CCRF-CEM [10], above 250 µM; with L1210 [2], above 250 µM; with Caco-2 it was above 250 µM; in the data set with COLO 320, at least 250 µM. Further, the IC50 in the data set on CCRF-CEM [6] and in the data set with HeLa [7] was above 250 µM each time.

The compound `Cc1cn([C@H]2C[C@H](N=[N+]=[N-])[C@@H](COP(=O)(N[C@@H](C)C(=O)OCc3ccccc3)N[C@@H](C)C(=O)OCc3ccccc3)O2)c(=O)[nH]c1=O` yielded a CC50 in the data set with CCRF-CEM [12] of 30 µM. Besides, the EC50 in data set [9] was 0.0092 µM; in data set [11], 0.03 µM.

Consider `COC(=O)[C@H](C)NP(=O)(N[C@@H](C)C(=O)OC)OC[C@H]1O[C@@H](n2cnc(C(N)=O)c2N)[C@H](O)[C@@H]1O`, for which the IC50 with HeLa [1] was above 250 µM; in the data set on L1210 [2], at least 250 µM; with CCRF-CEM [6] it was above 250 µM; with HeLa [7] it was above 250 µM. The EC50 in the data set on Human alphaherpesvirus 2, in the data set with Human alphaherpesvirus 1 [3], in the data set with Human alphaherpesvirus 1 [5] and with Felid alphaherpesvirus 1 was above 100 µM in each case. Also, the MCC in data set [4] was above 100 µM.

Turning to `Cc1cn([C@H]2C=C[C@@H](CO)O2)c(=O)[nH]c1=O` [STAVUDINE], the IC50 with L1210 [8] was at least 250 µM; in the data set with HeLa [1], above 250 µM; with CCRF-CEM [10], above 250 µM; in the data set with Caco-2, above 250 µM; in the data set on COLO 320, 159 µM; in the data set on HeLa [7] it was above 250 µM. In addition, the EC50 in data set [9] was determined as 0.39 µM; in data set [11], 0.58 µM.

Turning to `CCCCCc1ccc(-c2cc3cn([C@H]4C[C@H](O)[C@@H](COP(=O)(N[C@@H](C)C(=O)OCc5ccccc5)N[C@@H](C)C(=O)OCc5ccccc5)O4)c(=O)nc3o2)cc1`, the EC50 in the data set on Human alphaherpesvirus 2, with Human alphaherpesvirus 1 [3], in the data set with Human alphaherpesvirus 1 [5] and with Felid alphaherpesvirus 1 was above 100 µM in each case. This compound showed an MCC in data set [4] above 100 µM.
